Our source for the IC50 values is ChEMBL document CHEMBL3286120, “Design and synthesis of novel soluble 2,5-diketopiperazine derivatives as potential anticancer agents” (Eur J Med Chem, 2014).

The test system of one assay is NCI-H1975. Description: Cytotoxicity against human NCI-H1975 cells assessed as reduction in cell viability after 72 hrs by CCK8 assay. Format: functional, cell-based. Particulars: Homo sapiens, NCI-H1975, 72 h; read-out: IC50; call rule not given here. Summed up:
(§1)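 Cells kept in RPMI or DMEM with 10% FBS and 1% penicillin/streptomycin at 37 °C in 5% CO2. Seeded at 400-800 cells/well in 384-well plates and exposed to varying compound concentrations, with solution-only control, for 72 h. CCK8 reagent added, then absorbance read at 450 nm. Plinabulin and TSA were positive controls. Mean SD of three experiments.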
With `C=CCn1c(=O)/c(=C\c2cccc(Cl)c2)[nH]c(=O)/c1=C\c1ccccc1OC`, the IC50 amounted to 5.1 µM.
Regarding `C=CCn1c(=O)/c(=C\c2cccc(F)c2)[nH]c(=O)/c1=C\c1ccccc1OC`, the IC50 is 25.6 µM.
Still for that read-out and setting: under `C=CCn1c(=O)/c(=C\c2cccc(C)c2)[nH]c(=O)/c1=C\c1ccccc1OC` stands 32.8 µM; under `C=CCn1c(=O)/c(=C\c2ccccc2Cl)[nH]c(=O)/c1=C\c1ccccc1OC`, 9.2 µM; under `C=CCn1c(=O)/c(=C\c2ccccc2F)[nH]c(=O)/c1=C\c1ccccc1OC`, 25.1 µM.
On to `C=CCn1c(=O)/c(=C\c2ccccc2C(F)(F)F)[nH]c(=O)/c1=C\c1ccccc1OC`, for which the IC50 was found to be 14.5 µM.
On the same count and under the same terms, under `C=CCn1c(=O)/c(=C\c2ccccc2OC)[nH]c(=O)/c1=C\c1ccccc1OC` stands 21.5 µM.

In another assay the test system is U-937. As to the kind of experiment: Cytotoxicity against human U937 cells assessed as reduction in cell viability after 72 hrs by CCK8 assay. Type of assay: functional, cell-based. Particulars: Homo sapiens, U-937, 72 h; read-out: IC50. Summed up:
as §1
In general terms: Tetrazolium assays rely on reduction of a dye to a coloured formazan, in cell work by metabolically active cells.
For `C=CCn1c(=O)/c(=C\c2cccc(Cl)c2)[nH]c(=O)/c1=C\c1ccccc1OC`, the concentration for half-maximal inhibition (IC50) worked out at 1.2 µM.
Regarding `C=CCn1c(=O)/c(=C\c2cccc(F)c2)[nH]c(=O)/c1=C\c1ccccc1OC`, the IC50 is 2.5 µM.
The same measure, in the same setting: next, `C=CCn1c(=O)/c(=C\c2cccc(C)c2)[nH]c(=O)/c1=C\c1ccccc1OC`: 5.1 µM; `C=CCn1c(=O)/c(=C\c2ccccc2Cl)[nH]c(=O)/c1=C\c1ccccc1OC`: 0.7 µM.
For `C=CCn1c(=O)/c(=C\c2ccccc2F)[nH]c(=O)/c1=C\c1ccccc1OC`, the IC50 was found to be 5.5 µM.
Take `C=CCn1c(=O)/c(=C\c2ccccc2C(F)(F)F)[nH]c(=O)/c1=C\c1ccccc1OC`: the half-maximal inhibitory concentration (IC50) worked out at 1.5 µM.
On to `C=CCn1c(=O)/c(=C\c2ccccc2OC)[nH]c(=O)/c1=C\c1ccccc1OC`, for which the IC50 came out at 5.1 µM.

The subject of a further assay is A549. Description: Cytotoxicity against human A549 cells assessed as reduction in cell viability after 72 hrs by CCK8 assay. Format: functional, cell-based. As to conditions: Homo sapiens, A549, 72 h; read-out: IC50. Summed up: as §1
With `C=CCn1c(=O)/c(=C\c2cccc(Cl)c2)[nH]c(=O)/c1=C\c1ccccc1OC`, the IC50 is 5.2 µM.
On to `C=CCn1c(=O)/c(=C\c2cccc(F)c2)[nH]c(=O)/c1=C\c1ccccc1OC`, for which the IC50 was 19.7 µM.
Same read-out and setting: under `C=CCn1c(=O)/c(=C\c2cccc(C)c2)[nH]c(=O)/c1=C\c1ccccc1OC` stands 22.7 µM.
Still for that read-out and setting: next, `C=CCn1c(=O)/c(=C\c2ccccc2Cl)[nH]c(=O)/c1=C\c1ccccc1OC`: 5.3 µM.
Turning to `C=CCn1c(=O)/c(=C\c2ccccc2C(F)(F)F)[nH]c(=O)/c1=C\c1ccccc1OC`, the IC50 worked out at 7 µM.
On the same count and under the same terms, under `C=CCn1c(=O)/c(=C\c2ccccc2OC)[nH]c(=O)/c1=C\c1ccccc1OC` stands 22.4 µM.

The assay is the same for the next values; noted with them: a549.
As for `C=CCn1c(=O)/c(=C\c2ccccc2F)[nH]c(=O)/c1=C\c1ccccc1OC`, the IC50 result was “Not Active”.

Test system in a further assay: not listed separately
As to the kind of experiment: Cytotoxicity against human HuH7 cells assessed as reduction in cell viability after 72 hrs by CCK8 assay. As to conditions: Homo sapiens, Huh-7, 72 h; read-out: IC50. Type of assay: functional, cell-based, Huh-7. Summed up: as §1
On to `C=CCn1c(=O)/c(=C\c2cccc(Cl)c2)[nH]c(=O)/c1=C\c1ccccc1OC`, for which the IC50 was found to be 8.9 µM.
Regarding `C=CCn1c(=O)/c(=C\c2cccc(F)c2)[nH]c(=O)/c1=C\c1ccccc1OC`, the IC50 amounted to 27.2 µM.
On the same count and under the same terms, under `C=CCn1c(=O)/c(=C\c2cccc(C)c2)[nH]c(=O)/c1=C\c1ccccc1OC` stands 21.4 µM; under `C=CCn1c(=O)/c(=C\c2ccccc2Cl)[nH]c(=O)/c1=C\c1ccccc1OC`, 6.4 µM; under `C=CCn1c(=O)/c(=C\c2ccccc2F)[nH]c(=O)/c1=C\c1ccccc1OC`, 31.3 µM.
On the same count and under the same terms, under `C=CCn1c(=O)/c(=C\c2ccccc2C(F)(F)F)[nH]c(=O)/c1=C\c1ccccc1OC` stands 9.5 µM; under `C=CCn1c(=O)/c(=C\c2ccccc2OC)[nH]c(=O)/c1=C\c1ccccc1OC`, 21.2 µM.

A further assay relates to MOLT-4. Description: Cytotoxicity against human MOLT4 cells assessed as reduction in cell viability after 72 hrs by CCK8 assay. Type of assay: functional, cell-based. As to conditions: Homo sapiens, MOLT-4, 72 h; read-out: IC50. Summed up: as §1
For the molecule `C=CCn1c(=O)/c(=C\c2cccc(Cl)c2)[nH]c(=O)/c1=C\c1ccccc1OC`, the IC50 amounted to 4.9 µM.
On the same count and under the same terms, next, `C=CCn1c(=O)/c(=C\c2cccc(F)c2)[nH]c(=O)/c1=C\c1ccccc1OC`: 6.5 µM; `C=CCn1c(=O)/c(=C\c2cccc(C)c2)[nH]c(=O)/c1=C\c1ccccc1OC`: 16 µM.
`C=CCn1c(=O)/c(=C\c2ccccc2Cl)[nH]c(=O)/c1=C\c1ccccc1OC`: the IC50 was 4.4 µM.
The same measure, in the same setting: under `C=CCn1c(=O)/c(=C\c2ccccc2F)[nH]c(=O)/c1=C\c1ccccc1OC` stands 20 µM; under `C=CCn1c(=O)/c(=C\c2ccccc2C(F)(F)F)[nH]c(=O)/c1=C\c1ccccc1OC`, 4.4 µM; under `C=CCn1c(=O)/c(=C\c2ccccc2OC)[nH]c(=O)/c1=C\c1ccccc1OC`, 13.1 µM.

Test system in another assay: not listed separately
As to the kind of experiment: Cytotoxicity against human BGC823 cells assessed as reduction in cell viability after 72 hrs by CCK8 assay. Type of assay: functional, cell-based, BGC-823. Particulars: Homo sapiens, BGC-823, 72 h; read-out: IC50. The essentials:
as §1
With `C=CCn1c(=O)/c(=C\c2cccc(Cl)c2)[nH]c(=O)/c1=C\c1ccccc1OC`, the concentration for half-maximal inhibition (IC50) is 4.6 µM.
Still for that read-out and setting: next, `C=CCn1c(=O)/c(=C\c2cccc(F)c2)[nH]c(=O)/c1=C\c1ccccc1OC`: 5.6 µM; `C=CCn1c(=O)/c(=C\c2cccc(C)c2)[nH]c(=O)/c1=C\c1ccccc1OC`: 20.4 µM; `C=CCn1c(=O)/c(=C\c2ccccc2Cl)[nH]c(=O)/c1=C\c1ccccc1OC`: 4.6 µM.
Still for that read-out and setting: next, `C=CCn1c(=O)/c(=C\c2ccccc2F)[nH]c(=O)/c1=C\c1ccccc1OC`: 18.9 µM; `C=CCn1c(=O)/c(=C\c2ccccc2C(F)(F)F)[nH]c(=O)/c1=C\c1ccccc1OC`: 5.1 µM; `C=CCn1c(=O)/c(=C\c2ccccc2OC)[nH]c(=O)/c1=C\c1ccccc1OC`: 13.4 µM.

Another assay deals with K562. Description: Cytotoxicity against human K562 cells assessed as reduction in cell viability after 72 hrs by CCK8 assay. As to conditions: Homo sapiens, K562, 72 h; read-out: IC50. Type of assay: functional, cell-based. The essentials: as §1
As for `C=CCn1c(=O)/c(=C\c2cccc(Cl)c2)[nH]c(=O)/c1=C\c1ccccc1OC`, the IC50 came to 2.7 µM.
With `C=CCn1c(=O)/c(=C\c2cccc(F)c2)[nH]c(=O)/c1=C\c1ccccc1OC`, the IC50 came out at 4.1 µM.
Still for that read-out and setting: next, `C=CCn1c(=O)/c(=C\c2cccc(C)c2)[nH]c(=O)/c1=C\c1ccccc1OC`: 8.8 µM.
Still for that read-out and setting: next, `C=CCn1c(=O)/c(=C\c2ccccc2Cl)[nH]c(=O)/c1=C\c1ccccc1OC`: 2.5 µM.
In the case of `C=CCn1c(=O)/c(=C\c2ccccc2F)[nH]c(=O)/c1=C\c1ccccc1OC`, the IC50 came to 5.6 µM.
Still for that read-out and setting: under `C=CCn1c(=O)/c(=C\c2ccccc2C(F)(F)F)[nH]c(=O)/c1=C\c1ccccc1OC` stands 2.7 µM.
`C=CCn1c(=O)/c(=C\c2ccccc2OC)[nH]c(=O)/c1=C\c1ccccc1OC`: the IC50 turned out to be 7.4 µM.

For another assay, the system named is MCF7. Description: Cytotoxicity against human MCF7 cells assessed as reduction in cell viability after 72 hrs by CCK8 assay. Type of assay: functional, cell-based. As to conditions: Homo sapiens, MCF7, 72 h; read-out: IC50. The essentials:
as §1
Take `C=CCn1c(=O)/c(=C\c2cccc(Cl)c2)[nH]c(=O)/c1=C\c1ccccc1OC`: the concentration for half-maximal inhibition (IC50) is 5.2 µM.
Still for that read-out and setting: under `C=CCn1c(=O)/c(=C\c2cccc(F)c2)[nH]c(=O)/c1=C\c1ccccc1OC` stands 13.7 µM; under `C=CCn1c(=O)/c(=C\c2cccc(C)c2)[nH]c(=O)/c1=C\c1ccccc1OC`, 20.7 µM.
The same measure, in the same setting: under `C=CCn1c(=O)/c(=C\c2ccccc2Cl)[nH]c(=O)/c1=C\c1ccccc1OC` stands 4.7 µM; under `C=CCn1c(=O)/c(=C\c2ccccc2F)[nH]c(=O)/c1=C\c1ccccc1OC`, 23 µM.
The same measure, in the same setting: next, `C=CCn1c(=O)/c(=C\c2ccccc2C(F)(F)F)[nH]c(=O)/c1=C\c1ccccc1OC`: 6.5 µM; `C=CCn1c(=O)/c(=C\c2ccccc2OC)[nH]c(=O)/c1=C\c1ccccc1OC`: 41.1 µM.

A further assay has as its system HeLa. As to the kind of experiment: Cytotoxicity against human HeLa cells assessed as reduction in cell viability after 72 hrs by CCK8 assay. Type of assay: functional, cell-based. Particulars: Homo sapiens, HeLa, 72 h; read-out: IC50. Summed up:
as §1
As for `C=CCn1c(=O)/c(=C\c2cccc(Cl)c2)[nH]c(=O)/c1=C\c1ccccc1OC`, the IC50 worked out at 5.5 µM.
In the case of `C=CCn1c(=O)/c(=C\c2cccc(F)c2)[nH]c(=O)/c1=C\c1ccccc1OC`, the IC50 was 9.1 µM.
On the same count and under the same terms, next, `C=CCn1c(=O)/c(=C\c2cccc(C)c2)[nH]c(=O)/c1=C\c1ccccc1OC`: 19.3 µM; `C=CCn1c(=O)/c(=C\c2ccccc2Cl)[nH]c(=O)/c1=C\c1ccccc1OC`: 5.1 µM.
On to `C=CCn1c(=O)/c(=C\c2ccccc2F)[nH]c(=O)/c1=C\c1ccccc1OC`, for which the IC50 came out at 45 µM.
On to `C=CCn1c(=O)/c(=C\c2ccccc2C(F)(F)F)[nH]c(=O)/c1=C\c1ccccc1OC`, for which the IC50 was determined as 4.6 µM.
Still for that read-out and setting: next, `C=CCn1c(=O)/c(=C\c2ccccc2OC)[nH]c(=O)/c1=C\c1ccccc1OC`: 6.9 µM.

The test system of another assay is HL-60. Description: Cytotoxicity against human HL60 cells assessed as reduction in cell viability after 72 hrs by CCK8 assay. Format: functional, cell-based. Particulars: Homo sapiens, HL-60, 72 h; read-out: IC50. Summed up:
as §1
Regarding `C=CCn1c(=O)/c(=C\c2cccc(Cl)c2)[nH]c(=O)/c1=C\c1ccccc1OC`, the IC50 was determined as 4.5 µM.
The same measure, in the same setting: next, `C=CCn1c(=O)/c(=C\c2cccc(F)c2)[nH]c(=O)/c1=C\c1ccccc1OC`: 8.89 µM; `C=CCn1c(=O)/c(=C\c2cccc(C)c2)[nH]c(=O)/c1=C\c1ccccc1OC`: 16.7 µM; `C=CCn1c(=O)/c(=C\c2ccccc2Cl)[nH]c(=O)/c1=C\c1ccccc1OC`: 4.2 µM.
Still for that read-out and setting: next, `C=CCn1c(=O)/c(=C\c2ccccc2F)[nH]c(=O)/c1=C\c1ccccc1OC`: 18.5 µM; `C=CCn1c(=O)/c(=C\c2ccccc2C(F)(F)F)[nH]c(=O)/c1=C\c1ccccc1OC`: 4.6 µM; `C=CCn1c(=O)/c(=C\c2ccccc2OC)[nH]c(=O)/c1=C\c1ccccc1OC`: 15.7 µM.

For orientation: IC50 means the concentration at which inhibition is half-maximal.
